SMILES strings stand for the structures.

One experiment deals with G361 melanoma cells. The experiment can be described thus: G361 melanoma cell proliferation. The experiment is classed as cell-based. As to conditions: Homo sapiens, G-361, read-out: IC50, inhibition of G361 cell proliferation.
For the next experiment, the system named is UACC-62-R cells. Kind of experiment: PLX4720-resistant UACC-62-R melanoma cell proliferation. The experiment is classed as cell-based, human. The method in brief: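 The PLX4720-resistant UACC-62-R line was derived by sustained culture in low-dose PLX4720. It was maintained in 20 μM PLX4720, with medium replenished twice weekly. Proliferation was tracked as IncuCyte confluence and IC50 was derived for resistant and wild-type cells.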

For the compound `C=CCc1ccc(O)c(-c2cc(CC=C)ccc2O)c1` [MGN, magnolol], in the experiment on G361 melanoma cells, the IC50 is 38 µM.
Regarding `CCCS(=O)(=O)Nc1ccc(F)c(C(=O)c2c[nH]c3ncc(Cl)cc23)c1F` [PLX4720], in the experiment with UACC-62-R cells (Homo sapiens, read-out: IC50, inhibition of UACC-62-R cell proliferation), the IC50 was 26.2 µM. In the experiment on UACC-62-R cells (proliferation in presence of PLX4720), the “resistance of UACC-62-R relative to UACC-62-WT cells” value is listed as “approximately six times more resistant”.

The values above are taken from publication PMC7883397 (Cancer treatment and research communications, 2020).
